Assay results as given in ChEMBL document CHEMBL1131493, “Inhibitors of farnesyl protein transferase. 4-Amido, 4-carbamoyl, and 4-carboxamido derivatives of 1-(8-chloro-6,11-dihydro-5H-benzo[5,6]- cyclohepta[1,2-b]pyridin-11-yl)piperazine and 1-(3-bromo-8-chloro-6,11- dihydro-5H-benzo[5,6]cyclohepta[1,2-b]pyridin-11-yl)piperazine” (J Med Chem, 1998).
Values joined by “and” are separate entries in the source; they are usually repeats but may differ in a detail not shown here. Identical values can stand only once.

Columns and labels:
[1] = Maximal plasma concentration in nude mice after 25 mg/kg oral dose; assay type: ADME, organism-based; design: dose 25 mg/kg, route oral; details: mouse
Cynomolgus monkey [2] = assay: (§1) In vivo antitumor efficacy in cynomolgus monkeys by injecting a dose of 25 mg/kg, as HCl salt in saline solution, iv and the serum half-life was determined; assay type: ADME, organism-based, Macaca fascicularis; design: dose 25 mg/kg, route intravenous; details: in vivo
Outline: (§2)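 Serum pharmacokinetics in nude mice or cynomolgus monkeys after oral (po) or iv dosing. Compounds were given as hydrochloride salts in 20% HPβCD unless otherwise noted. Other formulations were the hydrochloride salt in saline, the micronized free base in 20% HPβCD or corn oil (po) with saline for iv, or the hydrochloride salt in 0.4% methyl cellulose (po).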

[3] = as §1; assay type: ADME, organism-based, Macaca fascicularis; design: dose 25 mg/kg, route intravenous; details: cynomolgus monkey, serum; outline: as §2
[4] = Bioavailability in cynomolgus monkey (dose 25 mg/kg i.v.); assay type: ADME, organism-based, Macaca fascicularis; details: in vivo, iv; outline: as §2
[5] = target: geranylgeranyltransferase type-I (Rattus norvegicus, UniProt P53610+Q04631); assay: Inhibition of rat Geranylgeranyl transferase (GGPT); assay type: protein-complex assay
[6] = In vivo antitumor efficacy in nude mice by injecting a dose of 25 mg/kg, as HCl salt in saline solution, iv and the serum half-life was determined; assay type: ADME, organism-based; design: dose 25 mg/kg, route intravenous; details: mouse
[7] = Oral bioavailability in mouse (nude) (dose 25 mg/kg i.v.); assay type: ADME, organism-based; details: in vivo
[8] = In vivo antitumor efficacy in nude mice by injecting a dose of 25 mg/kg, as HCl salt in saline solution, iv and the total drug exposure was determined. (0-24hr); assay type: ADME, organism-based; design: time < 24 hr, dose 25 mg/kg, route intravenous; details: mouse
[9] = In vivo antitumor efficacy in nude mice by injecting a dose of 25 mg/kg, as HCl salt in saline solution, perorally and the total drug exposure was determined (0-24hr); assay type: ADME, organism-based; design: time < 24 hr, dose 25 mg/kg, route oral; details: mouse, po
Cynomolgus monkey [10] = assay: In vivo antitumor efficacy in cynomolgus monkeys by injecting a dose of 25 mg/kg, as HCl salt in saline solution, perorally and the maximum drug concentration was determined; assay type: ADME, organism-based, Macaca fascicularis; design: dose 25 mg/kg, route oral; details: po; outline: as §2
[11] = In vivo antitumor efficacy in cynomolgus monkeys by injecting a dose of 25 mg/kg, as HCl salt in saline solution, iv and the total drug exposure was determined. (0-8 hr); assay type: ADME, organism-based, Macaca fascicularis; design: time < 8 hr, dose 25 mg/kg, route intravenous; details: cynomolgus monkey; outline: as §2
Cynomolgus monkey [12] = assay: (§3) In vivo antitumor efficacy in cynomolgus monkeys by injecting a dose of 25 mg/kg, as the micronised free base in corn oil, perorally and the total drug exposure was determined (0-8 hr); assay type: ADME, organism-based, Macaca fascicularis; design: time < 8 hr, dose 25 mg/kg, route oral; details: po, 8 h; outline: as §2
[13] = as §3; assay type: ADME, organism-based, Macaca fascicularis; design: time < 8 hr, dose 25 mg/kg, route oral; details: cynomolgus monkey, po; outline: as §2
Mus musculus = assay: In vivo antitumor efficacy in nude mice by injecting a dose of 25 mg/kg, as HCl salt in saline solution, perorally and the duration of action was reported; assay type: ADME, organism-based; design: dose 25 mg/kg, route oral; details: po
[14] = In vivo antitumor efficacy in nude mice by injecting a dose of 25 mg/kg, as HCl salt in saline solution, iv and the total drug exposure was determined. (0-4 hr); assay type: ADME, organism-based; design: time < 4 hr, dose 25 mg/kg, route intravenous; details: mouse
[15] = target: T1, Protein farnesyltransferase (Homo sapiens, UniProt P49354+P49356); assay: In vitro inhibition of farnesyltransferase farnesylation of the H-ras oncogene; assay type: protein-complex assay
[16] = In vivo antitumor efficacy in nude mice by injecting a dose of 25 mg/kg, as HCl salt in saline solution, perorally and the total drug exposure was determined (0-4 hr); assay type: ADME, organism-based; design: time < 4 hr, dose 25 mg/kg, route oral; details: mouse, po
[17] = Oral bioavailability in mouse (nude) (dose of 25 mg/kg); assay type: ADME, organism-based; details: in vivo; outline: as §2
[18] = target: T1, Protein farnesyltransferase; assay: Inhibition of Farnesyltransferase from Ras-CVLS or Ras-CVLL in Cos-7 monkey kidney cells; assay type: cell-based, Chlorocebus aethiops

**Q.** Which results are given for `O=C(Cc1cccnc1)N1CCN(C2c3ccc(Cl)cc3CCc3cccnc32)CC1` (stereo not drawn)?
**A.** Cmax [1]: 3900 nM; T1/2 (Cynomolgus monkey [2]): 1.5 h; half-life [3]: 1.5 h; F [4]: 1.4%; bioavailability [4]: 2.2%; IC50 [5]: > 46000 nM; half-life [6]: 0.2 h; bioavailability [7]: 36%; AUC at 24 h [8]: 1100 ng·h/mL; AUC at 24 h [9]: 400 ng·h/mL; Cmax (Cynomolgus monkey [10]): 290 nM and 110 nM; AUC at 8 h [11]: 48600 ng·h/mL; AUC (Cynomolgus monkey [12]): 1.07 uh ml-1; AUC at 8 h [13]: 450 ng·h/mL; Time above IC50 (Mus musculus): 0.3 h

**Q.** For `CN1CCC(CC(=O)N2CCN(C3c4ccc(Cl)cc4CCc4cccnc43)CC2)CC1` (stereo not drawn), which Cmax [1] is on record?
**A.** Its Cmax is 1400 nM.

**Q.** What about the AUC at 4 h [14] of the same compound?
**A.** The AUC at 4 h was 4100 ng·h/mL.

**Q.** What about the IC50 [15] of the same compound?
**A.** The IC50 was 1400 nM.

**Q.** What about the half-life [6] of the same compound?
**A.** Its half-life is over 1 h.

**Q.** And the AUC at 4 h [16]?
**A.** The AUC at 4 h was 1300 ng·h/mL.

**Q.** And the bioavailability [17]?
**A.** The bioavailability was 32%.

**Q.** What about the IC50 [18] of the same compound?
**A.** Its IC50 is 930 nM.

**Q.** What about the “Time above IC50” value (Mus musculus) of the same compound?
**A.** Its value is 4 h.
